Assay results of several laboratories.
Each line is one published result; the experiments were not run side by side.
Medium: plasma

SMILES	system	conditions	half-life [h]
C#C[C@]1(COP(=O)(O)OP(=O)(O)OP(=O)(O)O)O[C@@H](n2cnc3c(N)nc(F)nc32)C[C@@H]1O	human	oral, 30 mg, single dose	118
COc1cc(C(=O)NC2CCN(C)CC2)c(F)cc1Nc1ncc(C(F)(F)F)c(Oc2cccc3c2C(=O)N(C)C3)n1	human	oral, 10 mg, multiple doses, once daily, patients	25.8
CC(C)n1cc(C#N)c2cc(-n3cc(C(=O)O)cn3)ccc21	human	oral, 100 mg, single dose, fasted, healthy volunteers	6.6
Cc1cc(Nc2ncc(Cl)c(Nc3ccccc3S(=O)(=O)C(C)C)n2)c2c(c1C1CCN(C)CC1)C[C@@H](C)O2	human	oral, 160 mg, single dose, fed	34.7
CC(C)[C@](O)(c1ccc2cc(OC(F)F)c(OC(F)F)cc2c1)c1c[nH]nn1	female human	oral, 600 mg, single dose	8.4
CO[C@H]1CC[C@H](N2C(=O)CNc3ncc(-c4ccc(C(C)(C)O)nc4)nc32)CC1	human	oral, 45 mg, patients	4.86
O=C(Nc1c(Cl)cncc1Cl)c1ccc(OC(F)F)c(OCC2CC2)c1	human	oral, 0.5 mg, single dose	19.9
COCCOc1cnc2ccn([C@H](C)c3nnc4c(F)cc(-c5cnn(C)c5)cn34)c(=O)c2c1	human	oral, 150 mg, multiple doses, once daily, patients	9.9
CC(C)(O)c1ccccc1-c1ccc2[nH]c(/C=C/c3ccc(C(F)(F)F)cc3)nc2c1	male human	oral, 120 mg, single dose, fasted, healthy volunteers	63
COc1ccc([C@@H]2CN(C(=O)[C@@H](O)CO)C[C@@]2(C)[C@@H](C)O)cc1OC1CN(c2ccc(C)cn2)C1	human	oral, 1.5 mg, single dose, healthy volunteers	13.5
CC(C)(Sc1ccncc1-c1ccc(C#N)c2ccccc12)C(=O)O	male human	oral, 5 mg, single dose, fed, healthy volunteers	12.7
Nc1cc(C(F)(F)F)c(-c2cc(N3CCOCC3)nc(N3CCOCC3)n2)cn1	human	oral, 25 mg/day, patients	36.8
CCOc1cc([C@@H](CS(C)(=O)=O)N2C(=O)c3cccc(NC(C)=O)c3C2=O)ccc1OC	human	oral, 30 mg, single dose, healthy volunteers	8.08
CCOc1cc2ncc(C#N)c(Nc3ccc(OCc4ccccn4)c(Cl)c3)c2cc1NC(=O)/C=C/[C@H]1CCCN1C	human	oral, 80 mg, single dose	12.9
CCNCCCNC/C=C\CNCCCNCC	human	intravenous, 200 mg, patients, infusion	0.14
C[C@@H](Nc1cc(F)cc(F)c1)c1cc(C(=O)N(C)C)cc2c(=O)cc(N3CCOCC3)oc12	human	oral, 120 mg, single dose, patients	3.33
Cn1cc(-c2ccc(S(=O)(=O)[C@@H]3C[C@@H](C(=O)NC4(C#N)CC4)N(C(=O)C4(C(F)(F)F)CC4)C3)c(C(F)(F)F)c2)cn1	human	oral, 30 mg, single dose, fasted, healthy volunteers	10.2
CO[C@@H]1[C@H](OC(=O)N2CC(CCN3CCOCC3)C2)CC[C@]2(CO2)[C@H]1[C@@]1(C)O[C@@H]1CC=C(C)C	human	subcutaneous, 0.2 mg, single dose, healthy volunteers	0.49
c1cnc2ccc(Nc3nc(NC4CC4)c4nc[nH]c4n3)cc2c1	human	oral, 50 mg/m², patients	2
